Experimental data: ChEMBL document CHEMBL1156675, “Synthesis and antituberculosis activity of new thiazolylhydrazone derivatives” (Eur J Med Chem, 2008)
Values after ≈ are worked out from the molar mass of the structure shown.

How the values were obtained:
NIH3T3 = experiment: Cytotoxicity against mouse NIH3T3 cells after 24 hrs by MTT assay; assay type: cell-based; conditions: NIH3T3, 24 h
Outline: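 NIH/3T3 cells grown in DMEM with 10% fetal calf serum, penicillin and streptomycin at 37 °C, 5% CO2. Plated at 5 × 10⁴ cells/ml, preincubated 24 h, then exposed to compounds (DMSO stocks diluted in medium, final DMSO <0.6%) for 24 h. MTT 0.5 mg/ml final, 4 h, 37 °C; formazan dissolved in DMSO, absorbance 540 nm. Triplicate wells; IC50 = concentration halving absorbance versus control.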

[1] = system: Mycobacterium tuberculosis; experiment: Antitubercular activity against Mycobacterium tuberculosis H37Rv ATCC 27294 by microplate alamar blue assay; assay type: functional
[2] = system: Mycobacterium tuberculosis; experiment: Antitubercular activity against Mycobacterium tuberculosis H37Rv ATCC 27294 at 6.25 ug/ml by microplate alamar blue assay; assay type: functional
Outline: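 Single-concentration primary screen at 6.25 against H37Rv in BACTEC 12B medium by Microplate Alamar Blue Assay, with results read as percent inhibition on a BACTEC 460 radiometric system. Positive BACTEC culture (GI ≥500) or McFarland No. 1 suspension was inoculated into drug vials and incubated at 37 °C with daily reads. Once the control GI reached ≥30, the daily ΔGI of drug and control vials was compared.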

COc1ccc(/C(C)=N/Nc2nc(-c3ccc4c(c3)CCC4)cs2)cc1 gave an IC50 (NIH3T3) of 180 µg/mL (≈ 495 µM).
Compound C/C(=N\Nc1nc(-c2ccc3c(c2)CCC3)cs1)c1ccccc1 has an IC50 (NIH3T3) of 200 µg/mL (≈ 600 µM).
C/C(=N\Nc1nc(-c2ccc3c(c2)CCC3)cs1)c1ccc(C)cc1 showed an IC50 (NIH3T3) of 49 µg/mL (≈ 141 µM).
C/C(=N\Nc1nc(-c2ccc3c(c2)CCC3)cs1)c1ccc(Cl)cc1 was tested, and the IC50 (NIH3T3) was 120 µg/mL (≈ 326 µM).
C/C(=N\Nc1nc(-c2ccc3c(c2)CCC3)cs1)c1ccc([N+](=O)[O-])cc1 showed an IC50 (NIH3T3) of 90 µg/mL (≈ 238 µM).
C/C(=N\Nc1nc(-c2ccc3c(c2)CCC3)cs1)c1ccc(Cl)c(Cl)c1 was tested, and the IC50 (NIH3T3) was 110 µg/mL (≈ 273 µM).
CO[C@H]1/C=C/O[C@@]2(C)Oc3c(C)c(O)c4c(O)c(c(/C=N/N5CCN(C)CC5)c(O)c4c3C2=O)NC(=O)/C(C)=C\C=C\[C@H](C)[C@H](O)[C@@H](C)[C@@H](O)[C@@H](C)[C@H](OC(C)=O)[C@@H]1C [RIFAMPIN] gave an MIC [1] of 0.25 µg/mL (≈ 0.304 µM) and an inhibition at 6.25 µg/mL [2] of 98%.
